Measurements published in paper PMC2649372 (Biochemistry, 2008).
Where a chain is given by its changes, count along the chain named. Marks after values point to notes of the source that are not given here.

Key:
[1] = target: T1, N128R mutant 5-HT3 receptor (mouse 5-HT3A subunit) (Mus musculus, UniProt P23979, N128R); assay: Agonist-induced currents, voltage clamp electrophysiology in Xenopus oocytes; assay type: cell-based; conditions: SR = small (<100 nA) responses
T1 sequence (P23979 24-483 isoform P23979-2 N128R limits assumed): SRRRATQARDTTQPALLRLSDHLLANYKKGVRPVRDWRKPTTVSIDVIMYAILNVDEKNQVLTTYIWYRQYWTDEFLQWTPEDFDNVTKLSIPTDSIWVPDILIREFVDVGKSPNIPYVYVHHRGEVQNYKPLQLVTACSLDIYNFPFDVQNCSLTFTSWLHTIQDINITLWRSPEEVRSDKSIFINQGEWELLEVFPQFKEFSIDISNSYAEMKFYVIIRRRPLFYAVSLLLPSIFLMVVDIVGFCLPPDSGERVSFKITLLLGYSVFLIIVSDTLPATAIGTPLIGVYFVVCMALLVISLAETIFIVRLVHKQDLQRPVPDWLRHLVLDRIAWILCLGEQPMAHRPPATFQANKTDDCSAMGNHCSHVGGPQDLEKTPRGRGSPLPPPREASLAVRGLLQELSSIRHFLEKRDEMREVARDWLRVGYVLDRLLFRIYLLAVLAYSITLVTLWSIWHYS

[2] = target: E129K mutant 5-HT3 receptor (mouse 5-HT3A subunit) (Mus musculus, UniProt P23979, E129K); assay: as above; assay type: cell-based; conditions: NR = no response
[3] = target: N128-Nha mutant 5-HT3 receptor (mouse 5-HT3A subunit); assay: Agonist-induced currents, voltage clamp electrophysiology in Xenopus oocytes; assay type: cell-based; conditions: SR = small (<100 nA) responses
Procedure, shortened: (§1)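 Mouse 5-HT3A receptor carrying Nha or Akp, introduced by nonsense suppression. Stage V-VI Xenopus oocytes were co-injected with 5 ng cRNA and 25 ng photodeprotected aminoacyl-tRNA. Controls received tRNA without an amino acid. At 24-72 h, agonist currents were recorded by two-electrode voltage clamp at -60 mV, 22-25 °C, in Ca-free ND96 (pH 7.5).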

[4] = target: T2, N128Q mutant 5-HT3 receptor (mouse 5-HT3A subunit) (Mus musculus, UniProt P23979, N128Q); assay: Agonist-induced currents, voltage clamp electrophysiology in Xenopus oocytes; assay type: cell-based; conditions: N128Q
T2 sequence (P23979 24-483 isoform P23979-2 N128Q limits assumed): T1 sequence (P23979 24-483 isoform P23979-2 N128R limits assumed) with R105Q

[5] = target: E129A mutant 5-HT3 receptor (mouse 5-HT3A subunit) (Mus musculus, UniProt P23979, E129A); assay: as above; assay type: cell-based; conditions: NR = no response
[6] = tested on: Asn128 mutant 5-HT3 receptors (all except Ala and Val); assay: Relative efficacy of mCPBG, voltage clamp electrophysiology in Xenopus oocytes; assay type: cell-based, mouse; conditions: Asn128 mutations
[7] = target: E129G mutant 5-HT3 receptor (mouse 5-HT3A subunit) (Mus musculus, UniProt P23979, E129G); assay: Agonist-induced currents, voltage clamp electrophysiology in Xenopus oocytes; assay type: cell-based; conditions: NR = no response
[8] = target: T3, N128-Akp mutant 5-HT3 receptor (mouse 5-HT3A subunit) (Mus musculus, UniProt Q6J1J7); assay: Agonist-induced currents, voltage clamp electrophysiology in Xenopus oocytes; assay type: cell-based
T3 sequence (Q6J1J7 24-483): T1 sequence (P23979 24-483 isoform P23979-2 N128R limits assumed) with R105N, F436L
Procedure, shortened: as §1

[9] = target: E129Q mutant 5-HT3 receptor (mouse 5-HT3A subunit) (Mus musculus, UniProt P23979, E129Q); assay: Agonist-induced currents, voltage clamp electrophysiology in Xenopus oocytes; assay type: cell-based; conditions: NR = no response
E129Q mutant 5-HT3 receptor (mouse 5-HT3A subunit), sequence (P23979 24-483 isoform P23979-2 E129Q limits assumed): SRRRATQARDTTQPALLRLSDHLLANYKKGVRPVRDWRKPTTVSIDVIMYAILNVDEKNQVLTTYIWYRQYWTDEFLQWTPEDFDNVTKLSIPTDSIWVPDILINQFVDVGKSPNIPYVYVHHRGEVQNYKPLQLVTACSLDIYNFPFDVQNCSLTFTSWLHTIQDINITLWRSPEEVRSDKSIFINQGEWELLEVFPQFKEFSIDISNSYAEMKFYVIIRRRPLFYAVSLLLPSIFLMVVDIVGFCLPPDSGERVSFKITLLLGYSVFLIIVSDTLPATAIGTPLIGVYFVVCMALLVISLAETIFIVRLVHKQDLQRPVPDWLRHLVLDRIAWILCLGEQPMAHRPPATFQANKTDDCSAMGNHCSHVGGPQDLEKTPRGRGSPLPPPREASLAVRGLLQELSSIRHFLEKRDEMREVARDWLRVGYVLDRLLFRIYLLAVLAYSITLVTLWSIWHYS

E129K mutant 5-HT3 receptor (mouse 5-HT3A subunit), sequence (P23979 24-483 isoform P23979-2 E129K limits assumed): as the sequence (P23979 24-483 isoform P23979-2 E129Q limits assumed) above, with Q106K counted along it
E129A mutant 5-HT3 receptor (mouse 5-HT3A subunit), sequence (P23979 24-489 E129A): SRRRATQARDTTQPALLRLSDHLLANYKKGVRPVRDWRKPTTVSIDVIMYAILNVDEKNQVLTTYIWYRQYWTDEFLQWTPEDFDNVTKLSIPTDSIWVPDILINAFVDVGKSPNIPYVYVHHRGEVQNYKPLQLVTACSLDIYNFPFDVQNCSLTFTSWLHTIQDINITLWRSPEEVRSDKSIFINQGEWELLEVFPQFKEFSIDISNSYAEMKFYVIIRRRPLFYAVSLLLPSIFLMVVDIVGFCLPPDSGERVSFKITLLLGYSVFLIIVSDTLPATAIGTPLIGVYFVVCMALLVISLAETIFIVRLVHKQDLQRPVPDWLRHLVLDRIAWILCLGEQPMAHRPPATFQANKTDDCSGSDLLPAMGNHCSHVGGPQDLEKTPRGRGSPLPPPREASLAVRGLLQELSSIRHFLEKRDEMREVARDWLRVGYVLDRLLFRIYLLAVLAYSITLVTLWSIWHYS
E129G mutant 5-HT3 receptor (mouse 5-HT3A subunit), sequence (P23979 24-483 isoform P23979-2 E129G limits assumed): as the sequence (P23979 24-483 isoform P23979-2 E129Q limits assumed) above, with Q106G counted along it

Structure (SMILES) | EC50 [1] | nH (Hill coefficient) [1] | pEC50 [1] | EC50 [2] | EC50 [3] | nH (Hill coefficient) [3] | pEC50 [3] | EC50 [4] | nH (Hill coefficient) [4] | pEC50 [4] | EC50 [5] | increase of mCPBG Rmax compared to that of WT [6] | EC50 [7] | EC50 [8] | nH (Hill coefficient) [8] | pEC50 [8] | nH (Hill coefficient) [9]
N=C(N)NC(=N)Nc1cccc(Cl)c1 [mCPBG, m-chlorophenylbiguanide] | 7.3 µM | 1.93 ± 0.16 | 5.14 ± 0.02 ^b | > 100 µM | 2.8 µM | 2.18 ± 0.23 | 5.55 ± 0.02 ^b | 3 µM | 2.41 ± 0.16 | 5.52 ± 0.18 ^b | > 100 µM | 2−19 fold | > 100 µM |  |  |  | 
NCCc1c[nH]c2ccc(O)cc12 [5-HT, 5-hydroxytryptamine] |  |  |  |  |  |  |  |  | 2.11 ± 0.29 |  |  |  |  | 4.6 µM | 1.49 ± 0.06 ^b | 5.33 ± 0.01 ^b | 1.55 ± 0.07 ^b
